≈ marks a conversion by molar mass, not a printed value.
How the values were obtained:
[1] = system: Mycobacterium tuberculosis; assay: Antimycobacterial activity against Mycobacterium tuberculosis H37Rv assessed as growth inhibition at 6.25 ug/ml by BACTEC 460 radiometric assay relative to control; assay type: functional; conditions: read-out: GI
[2] = system: Mycobacterium tuberculosis; assay: Antimycobacterial activity against Mycobacterium tuberculosis H37Rv ATCC 27294 incubated in dark for 5 days by Alamar Blue assay; assay type: functional; conditions: H37Rv ATCC 27294, 120 h
In short: (§1)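 Middlebrook 7H9 broth with 0.4% glycerol and 10% OADC, pH 6.6. Compounds in DMSO, final 100–1.56 µg/mL by twofold steps. Inoculum 0.5–1.0 McFarland in saline, diluted 10⁻¹. Static incubation at 37 °C, dark, humid, 5 days. Alamar Blue (resazurin/Tween 80) added, read after 24 h. MIC = lowest concentration preventing the blue-to-pink change by eye; turbidity also inspected. Isoniazid control.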

[3] = system: Mycobacterium kansasii; assay: Antimycobacterial activity against Mycobacterium kansasii Hauduroy ATCC 12478 incubated in dark for 5 days by Alamar Blue assay; assay type: functional, Mycobacterium kansasii ATCC 12478; conditions: 120 h
[4] = system: Mycobacterium avium; assay: Antimycobacterial activity against Mycobacterium avium subsp. avium Chester ATCC 15769 incubated in dark for 5 days by Alamar Blue assay; assay type: functional; conditions: Chester ATCC 15769, 120 h; in short: as §1
[5] = system: Mycolicibacterium smegmatis; assay: Antimycobacterial activity against Mycobacterium smegmatis ATCC 607 incubated in dark for 48 hrs by resazurin assay; assay type: functional; conditions: ATCC 607, 48 h
In short: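 Broth microdilution in Middlebrook 7H9 with glycerol and OADC, pH 6.6. Inoculum 0.5–1.0 McFarland, diluted 1:20 in broth. Compounds in DMSO by binary dilution, final 3.91–500 µg/mL; DMSO ≤2.5% v/v. Sealed plates kept dark, 37 °C, no agitation. After 48 h, 0.01% resazurin added; read after a further 2.5 h. Run in duplicate.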

[6] = Solubility of compound in DMSO at 15 mg at 55 to 80 degC; assay type: physicochemical
[7] = system: HepG2; assay: Cytotoxicity against human HepG2 cells assessed as decrease in cell viability after 24 hrs by MTS assay; assay type: cell-based; conditions: HepG2, 24 h
In short: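 HepG2 (passage 32–34) seeded at 1×10^4 cells/well and treated 24 h later. Compounds in DMSO, 0.1–1000 µM depending on solubility; DMSO ≤1%. Triplicates at 37 °C, 5% CO2 for 24 h. MTS reagent (CellTiter 96 AQueous One) for 2 h, absorbance at 490 nm. IC50 by nonlinear regression of absorbance relative to untreated cells.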

[8] = Selectivity index, ratio of IC50 for human HepG2 cells to MIC for Mycobacterium tuberculosis H37Rv ATCC 27294; assay type: toxicity; conditions: read-out: Selectivity Index
In short: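 SI = HepG2 IC50 / Mtb H37Rv MIC, with MIC converted to µM (µg/mL ÷ MW). HepG2 cells (passage 32–34) seeded at 1×10^4 per well. Treated after 24 h with 0.1–1000 µM depending on solubility, DMSO ≤1%, triplicates, 37 °C, 5% CO2, 24 h. Viability read by MTS-type reagent at 490 nm after 2 h. IC50 from nonlinear regression.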

[9] = Solubility of compound in DMSO at 15 mg at room temperature; assay type: physicochemical
[10] = system: HepG2; assay: Cytotoxicity against human HepG2 cells assessed as decrease in cell viability after 24 hrs by CellTox green assay; assay type: cell-based; conditions: HepG2, 24 h
In short: (§2)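 HepG2 seeded at 1×10^4 cells/well, dosed the next day with compounds in DMSO at 0.1–500 µM; DMSO ≤1%. Triplicates at 37 °C, 5% CO2. CellTox Green reagent added after 24 h exposure, 15 min at room temperature, fluorescence Ex 485/Em 520 nm. Reading repeated 24 h later for the 48 h value. IC50 by nonlinear regression against untreated control.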

[11] = system: HepG2; assay: Cytotoxicity against human HepG2 cells assessed as decrease in cell viability after 48 hrs by CellTox green assay; assay type: cell-based; conditions: HepG2, 48 h; in short: as §2

| SMILES | inhibition of growth at 6.25 µg/mL [1] [%] | MIC [2] | MIC [3] [µg/mL] | MIC [4] [µg/mL] | MIC [5] [µg/mL] | solubility [6] | IC50 [7] [µM] | selectivity ratio [8] | solubility [9] | IC50 [10] [µM] | IC50 [11] [µM] |
| --- | --- | --- | --- | --- | --- | --- | --- | --- | --- | --- | --- |
| Cc1cnc(NC(=O)c2cnc(C(C)(C)C)c(Cl)n2)s1 | 15 to 65 |  |  |  |  |  |  |  |  |  |  |
| Cc1csc(NC(=O)c2cnc(C(C)(C)C)c(Cl)n2)n1 | 15 to 65 |  |  |  |  |  |  |  |  |  |  |
| O=C(Nc1nc(-c2ccccn2)cs1)c1cnccn1 |  | 22.1 µM | > 50 | > 50 | > 125 | Soluble | > 25 | > 1.1 |  |  |  |
| COc1ccc(-c2csc(NC(=O)c3cnccn3)n2)cc1OC |  | > 50 µg/mL | > 50 | > 50 | > 125 |  |  |  | Soluble |  |  |
| COc1ccc(-c2csc(NC(=O)c3cnc(Cl)cn3)n2)cc1 |  | 4.5 µM | > 50 | > 50 | > 500 | Soluble | > 75 | > 16.7 |  |  |  |
| O=C(O)c1cn(C2CC2)c2cc(N3CCNCC3)c(F)cc2c1=O [CIPROFLOXACIN] |  | 0.098 to 0.195 µg/mL | 0.098 to 0.195 (≈ 0.296 to 0.589 µM) | 0.098 to 0.195 (≈ 0.296 to 0.589 µM) | 0.098 to 0.195 (≈ 0.296 to 0.589 µM) |  |  |  |  |  |  |
| CC(C)(C)c1ncc(C(=O)Nc2nccs2)nc1Cl | 15 to 65 |  |  |  |  |  |  |  |  |  |  |
| NNC(=O)c1ccncc1 [ISONIAZID] |  | 0.1 to 0.2 µg/mL | 12.5 to 25 (≈ 91.1 to 182 µM) | 6.25 to 12.5 (≈ 45.6 to 91.1 µM) | 7.8 to 15.6 (≈ 56.9 to 114 µM) |  |  |  | Soluble |  |  |
| Cc1cnc(NC(=O)c2cncc(Cl)n2)s1 | 15 to 65 |  |  |  |  |  |  |  |  |  |  |
| O=C(Nc1nc(-c2ccccn2)cs1)c1cncc(Cl)n1 |  | > 50 µg/mL | > 50 | > 50 | > 125 | Soluble |  |  |  |  |  |
| Cc1csc(NC(=O)c2cncc(Cl)n2)n1 | 15 to 65 |  |  |  |  |  |  |  |  |  |  |
| O=C(Nc1nc(-c2ccccn2)cs1)c1cnc(Cl)cn1 |  | > 50 µg/mL | > 50 | > 50 | > 125 | Soluble |  |  |  |  |  |
| O=C(Nc1nc(-c2ccc(Cl)cc2)cs1)c1cnc(Cl)cn1 |  | > 50 µg/mL | > 50 | > 50 | > 500 |  |  |  | Soluble |  |  |
| O=C(Nc1nc(-c2ccc(Cl)cc2)cs1)c1cncc(Cl)n1 |  | > 12.5 µg/mL | > 12.5 | > 12.5 | 62.5 (≈ 178 µM) |  |  |  | Soluble |  |  |
| COc1ccc(-c2csc(NC(=O)c3cnccn3)n2)cc1 |  | > 100 µg/mL | > 100 | > 100 | > 250 |  |  |  | Soluble |  |  |
| O=C(Nc1nc(-c2ccccc2)cs1)c1cnccn1 |  | > 50 µg/mL | > 50 |  | > 250 |  |  |  | Soluble |  |  |
| O=C(Nc1nc(-c2ccc(F)cc2)cs1)c1cnc(Cl)cn1 |  | 9.4 µM | 12.5 (≈ 37.3 µM) | > 50 | > 500 |  | 24.8 | 2.7 | Soluble | 22.4 | 18.1 |
| O=C(Nc1nc(-c2ccccc2)cs1)c1cncc(Cl)n1 |  | > 50 µg/mL | > 50 |  | > 500 | Soluble |  |  |  |  |  |
| CO[C@H]1/C=C/O[C@@]2(C)Oc3c(C)c(O)c4c(O)c(c(/C=N/N5CCN(C)CC5)c(O)c4c3C2=O)NC(=O)/C(C)=C\C=C\[C@H](C)[C@H](O)[C@@H](C)[C@@H](O)[C@@H](C)[C@H](OC(C)=O)[C@@H]1C [RIFAMPIN] |  | 0.78 to 1.56 µg/mL | 0.78 to 1.56 (≈ 0.948 to 1.9 µM) | 0.78 to 1.56 (≈ 0.948 to 1.9 µM) | 0.78 to 1.56 (≈ 0.948 to 1.9 µM) |  |  |  |  |  |  |
| O=C(Nc1nc(-c2ccc(F)cc2)cs1)c1cncc(Cl)n1 |  | 2.3 µM | 0.78 (≈ 2.33 µM) | 0.78 (≈ 2.33 µM) | > 250 |  | > 50 | > 21.5 | Soluble | > 50 | > 50 |
| COc1ccc(-c2csc(NC(=O)c3cncc(Cl)n3)n2)cc1 |  | 4.5 µM | 12.5 (≈ 36 µM) | > 12.5 | 62.5 (≈ 180 µM) |  | > 25 | > 5.6 | Insoluble |  |  |
| O=C(Nc1nc(-c2ccccc2)cs1)c1cnc(Cl)cn1 |  | > 100 µg/mL | > 100 | > 100 | > 500 | Soluble |  |  |  |  |  |
| O=C(Nc1nccs1)c1cncc(Cl)n1 | 15 to 65 |  |  |  |  |  |  |  |  |  |  |
| O=C(Nc1nc(-c2ccc(Cl)cc2)cs1)c1cnccn1 |  | > 12.5 µg/mL | > 12.5 | > 12.5 | 62.5 (≈ 197 µM) |  |  |  | Insoluble |  |  |
| COc1ccc(-c2csc(NC(=O)c3cncc(Cl)n3)n2)cc1OC |  | 4.1 µM | > 12.5 | > 12.5 | > 125 |  | > 25 | > 6 | Insoluble |  |  |
| O=C(Nc1nc(-c2ccc(F)cc2)cs1)c1cnccn1 |  | > 12.5 µg/mL | > 12.5 | > 12.5 | > 250 |  |  |  | Insoluble |  |  |
| COc1ccc(-c2csc(NC(=O)c3cnc(Cl)cn3)n2)cc1OC |  | > 12.5 µg/mL | > 12.5 | > 12.5 | > 250 |  |  |  | Insoluble |  |  |
